Here are results for 21 molecules from ChEMBL document CHEMBL3407480, “6-Sulfonylbenzothiazolones as potential scaffolds for the design of 5-HT6 ligands” (Eur J Med Chem, 2015).

The term IC50 denotes the point on the concentration scale where inhibition reaches its midpoint. Broadly, the Ki is the equilibrium dissociation constant of an inhibitor or competing ligand from its target. Low values mean tighter binding, high ones weaker binding.

The nature of data set [1]: Cytotoxicity against human SH-SY5Y cells assessed as inhibition of cell growth after 72 hrs by MTT assay. It counts as cell-based. An outline of the steps:
(§1)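 SH-SY5Y cells grown in DMEM with 2 mM L-glutamine, streptomycin, 100 IU/mL penicillin, 1 mM non-essential amino acids, 10% heat-inactivated FBS, 37 °C, 5% CO₂. Seeded at 2000 cells/well, serum-starved 24 h for synchrony, then exposed to test compounds (DMSO below 0.1%) at various concentrations up to 100. Growth read by MTT colorimetric assay after 72 h.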
For orientation: Tetrazolium dyes change colour on reduction, which living cells bring about.

The target in data set [2] is T1, 5-hydroxytryptamine receptor 6 (Homo sapiens, UniProt P50406). The experiment in a line: Displacement of [3H]LSD from human 5-HT6 receptor expressed in HEK293 cell membranes at 100 nM incubated for 60 mins by radioligand binding assay. The method, boiled down:
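Competition binding on membranes of HEK-293 cells transiently expressing human 5-HT6; 4 of protein incubated 60 min at 37 °C in duplicate with 2.5 nM [3H]-LSD in 50 mM Tris-HCl pH 7.4, 10 mM MgCl₂, 0.5 mM EDTA. Compounds tested at 10^-7 M for % displacement (n = 3), then Ki calculated. GF/C filtration, five ice-cold buffer washes.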
In general terms: In a radioligand displacement assay an active substance lowers the binding of a labelled ligand.

Data set [3] can be described thus: Cytotoxicity against human SH-SY5Y cells assessed as inhibition of cell growth at 100 uM after 72 hrs by MTT assay. It counts as cell-based. Conditions: read-out: GI. An outline of the steps: as §1
In data set [4] the target is T1, 5-hydroxytryptamine receptor 6. The experiment in a line: Displacement of [3H]LSD from human 5-HT6 receptor expressed in HEK293 cell membranes incubated for 60 mins by radioligand binding assay.

T1 sequence (P50406 whole entry): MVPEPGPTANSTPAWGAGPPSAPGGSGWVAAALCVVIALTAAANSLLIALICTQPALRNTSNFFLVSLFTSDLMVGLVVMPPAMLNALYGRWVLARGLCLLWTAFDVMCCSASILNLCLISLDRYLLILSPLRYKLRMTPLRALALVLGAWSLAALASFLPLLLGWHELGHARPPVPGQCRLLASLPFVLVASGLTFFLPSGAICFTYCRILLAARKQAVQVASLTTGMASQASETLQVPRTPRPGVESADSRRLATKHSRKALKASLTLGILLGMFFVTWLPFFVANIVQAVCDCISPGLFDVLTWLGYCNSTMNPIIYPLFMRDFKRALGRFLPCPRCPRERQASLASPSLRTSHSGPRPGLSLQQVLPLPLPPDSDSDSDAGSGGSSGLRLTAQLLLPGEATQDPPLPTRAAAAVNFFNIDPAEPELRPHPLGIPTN

For the molecule `O=c1sc2cc(S(=O)(=O)Nc3cccc4ccccc34)ccc2n1CCN1CCCC1`, the 50% inhibitory concentration (IC50) in data set [1] is 68.6 µM. The molecule also came in with an inhibition in data set [2] of 0%.

On to `CN(c1cccc2ccccc12)S(=O)(=O)c1ccc2c(c1)sc(=O)n2CCN1CCCC1`, for which the IC50 in data set [1] was 102 µM. Also, the inhibition in data set [2] is 40%.

As to `CN(C)CCn1c(=O)sc2cc(S(=O)(=O)Nc3ccccc3)ccc21`, the inhibition at 72 h, 100 µM in data set [3] came out at 0%. In data set [2], this molecule had an inhibition of 21%.

As to `CN(c1ccccc1)S(=O)(=O)c1ccc2c(c1)sc(=O)n2CCN1CCCC1`, in data set [1], the half-inhibitory concentration (IC50) worked out at 49.5 µM. In data set [2], this molecule gave an inhibition of 10%.

`CN(C)CCn1c(=O)sc2cc(S(=O)(=O)N(C)c3ccccc3)ccc21`: the IC50 in data set [1] is 91 µM. In addition, the inhibition in data set [2] was determined as 5%.

On to `O=c1sc2cc(NS(=O)(=O)c3ccccc3)ccc2n1CCN1CCCCC1`, for which, in data set [3], the inhibition at 72 h, 100 µM is 39%. In data set [2], this molecule came in with an inhibition of 6%.

For the molecule `CN(C)CCn1c(=O)sc2cc(S(=O)(=O)Nc3cccc4ccccc34)ccc21`, the Ki in data set [4] was determined as 0.1 µM. The IC50 in data set [1] came out at 45.7 µM.

On to `CN(C)CCn1c(=O)sc2cc(S(=O)(=O)N(C)c3cccc4ccccc34)ccc21`, for which, in data set [1], the half-inhibitory concentration (IC50) was 29 µM. In addition, the inhibition in data set [2] came to 0%.

In the case of `O=c1sc2cc(NS(=O)(=O)c3ccccc3)ccc2n1CCN1CCCC1`, in data set [3], the inhibition at 72 h, 100 µM was 25%. In data set [2], this molecule registered an inhibition of 11%.

`O=c1sc2cc(NS(=O)(=O)c3ccc4ccccc4c3)ccc2n1CCN1CCCC1`: the inhibition at 72 h, 100 µM in data set [3] turned out to be 28%. In data set [2], this molecule came in with an inhibition of 0%.

For `CN(c1ccccc1)S(=O)(=O)c1ccc2c(c1)sc(=O)n2CCN1CCCCC1`, in data set [1], the IC50 was found to be 50 µM. In addition, in data set [2], the inhibition stood at 0%.

`O=c1sc2cc(N(S(=O)(=O)c3ccccc3)S(=O)(=O)c3ccccc3)ccc2n1CCN1CCCC1`: in data set [3], the inhibition at 72 h, 100 µM is 19%. Also, the inhibition in data set [2] was found to be 20%.

Turning to `CN(C)CCn1c(=O)sc2cc(S(=O)(=O)c3ccccc3)ccc21`, in data set [1], the IC50 turned out to be 86.9 µM. This molecule also showed an inhibition in data set [2] of 16%.

As for `O=c1sc2cc(S(=O)(=O)Nc3ccccc3)ccc2n1CCN1CCCC1`, in data set [1], the IC50 worked out at 10 µM. Besides, the inhibition in data set [2] turned out to be 37%.

`CN(C)CCn1c(=O)sc2cc(NS(=O)(=O)c3ccc4ccccc4c3)ccc21`: the inhibition at 72 h, 100 µM in data set [3] came to 17%. In data set [2], the inhibition is 22%.

As for `O=c1sc2cc(NS(=O)(=O)c3ccc4ccccc4c3)ccc2n1CCN1CCCCC1`, the inhibition at 72 h, 100 µM in data set [3] was 5%. The inhibition in data set [2] was 4%.

As for `O=c1sc2cc(S(=O)(=O)c3ccccc3)ccc2n1CCN1CCCCC1`, in data set [1], the IC50 stood at 44.1 µM. This molecule also yielded an inhibition in data set [2] of 11%.

Regarding `CN(C)CCn1c(=O)sc2cc(NS(=O)(=O)c3ccccc3)ccc21`, the inhibition at 72 h, 100 µM in data set [3] turned out to be 20%. In data set [2], this molecule gave an inhibition of 5%.

Consider `O=c1sc2cc(S(=O)(=O)Nc3ccccc3)ccc2n1CCN1CCCCC1`, for which the half-inhibitory concentration (IC50) in data set [1] came to 17.4 µM. This molecule also had an inhibition in data set [2] of 7%.

As for `CN(c1cccc2ccccc12)S(=O)(=O)c1ccc2c(c1)sc(=O)n2CCN1CCCCC1`, in data set [1], the IC50 was 91.9 µM. In addition, the inhibition in data set [2] is 14%.

For `O=c1sc2cc(S(=O)(=O)Nc3cccc4ccccc34)ccc2n1CCN1CCCCC1`, in data set [1], the half-maximal inhibitory concentration (IC50) is 25.2 µM. In addition, the inhibition in data set [2] amounted to 3%.
